The conditions of series [1]: in silico predictions ref 77; cited from earlier work.
A short description of series [2]: Cytotoxic activity via the MTT method. Type of series: cell-based, human. Particulars: human, HepG2 cells.
Another series deals with P. falciparum W2 clone. Kind of series: In vitro antimalarial activity via the SYBR Green I assay. Type of series: cell-based, Plasmodium falciparum. In outline:
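Sorbitol-synchronized parasites in human O+ erythrocytes (0.5% parasitaemia, 2% haematocrit) received twofold dilutions of test compound, 1.56–200 µM final, in triplicate; artemisinin 170 nM was the control. Incubation was 72 h at 37 °C under 5% CO2/5% O2/90% N2. Cells were lysed in Tris/EDTA/saponin/Triton buffer with SYBR Green I, 30 min at 24 °C in the dark; ex 485/em 590 nm, uninfected-RBC blank subtracted. SI = HepG2 CC50 (MTT, 72 h) ÷ IC50.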

Series [3] relates to human hepatocellular carcinoma cell line (HepG2). Put plainly: Cytotoxic activity via the MTT method. The format is cell-based. The conditions noted are these: highest concentration tested 500 µM. (Tetrazolium dyes change colour on reduction, which living cells bring about.)
Series [4] concerns P. falciparum NF54 gametocytes (stages IV, V). Put plainly: Exflagellation-blocking bioassay. Particulars: 1 µM; ≥ 75% high, 25 to 75% average, below 25% inactive. The format is cell-based, Plasmodium falciparum. The method in brief: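 Stage IV–V gametocytes were first checked for exflagellation (≥30 exflagellating microgametocytes per 1000 RBC). They were then exposed for 48 h to test compound at 1 µM in triplicate, with DMSO ≤0.5% and DHA 1 µM as controls. Exflagellation was induced in ookinete medium containing xanthurenic acid, 20 min at 24 °C, and counted by microscopy at 1000×. Inhibition ≥75% was classed active.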

Consider six molecules from PMC11881275 (Malaria Journal, 2025).

Entries after “also recorded” stand apart in the source; their conditions may differ.

With `C[C@@H]1CC[C@H]2[C@@H](C)C(=O)O[C@@H]3O[C@@]4(C)CC[C@@H]1[C@]32OO4` [Artemisinin], in series [1], the Plasma protein binding result is given as “high plasm protein binding”. Besides, in series [2], the CC50 at 72 h is ≥ 500 µM and the viability at 72 h, 500 µM amounted to 100%. The “SI (selectivity index)” value in the series with P. falciparum W2 clone (CC50 HepG2 divided by IC50 W2) is listed as ≥ 23,809. In addition, in the series on P. falciparum W2 clone (Plasmodium falciparum, W2, 72 h, read-out: IC50 W2), the half-maximal inhibitory concentration (IC50) is 0.021 ± 0.004 µM.
Turning to `CC(=O)OCc1cn(-c2n[nH]c(C)n2)nn1` [Compound 13d, (1-(5-methyl-1H-1,2,4-triazol-3-yl)-1H-1,2,3-triazol-4-yl)methyl acetate], in series [2], the half-maximal cytotoxic concentration (CC50) at 72 h was ≥ 500 µM and the viability at 72 h, 500 µM was determined as 80%. In addition, in series [3], the “Cytotoxicity to HepG2 cells (in words)” value is “non-cytotoxic; also recorded: no cytotoxicity”.
Regarding `CC(=O)OCc1cn(-c2n[nH]c(C(F)(F)F)n2)nn1` [Compound 14d, (1-(5-(trifluoromethyl)-1H-1,2,4-triazol-3-yl)-1H-1,2,3-triazol-4-yl)methyl acetate], in series [2], the CC50 at 72 h is ≥ 500 µM and the viability at 72 h, 500 µM is 93.4%. Moreover, in series [3], the “Cytotoxicity to HepG2 cells (in words)” value is “non-cytotoxic; also recorded: no cytotoxicity”. Moreover, in series [4], the “Potential to block malaria transmission (classification)” value is “high potential to block malaria transmission; also recorded: strong potential to block malaria transmission”.
With `CCN(CC)CCCC(C)Nc1ccnc2cc(Cl)ccc12` (stereo not drawn) [chloroquine], in series [1], the Plasma protein binding entry is reported as “high plasm protein binding”.
As for `OC(c1cc(C(F)(F)F)nc2c(C(F)(F)F)cccc12)C1CCCCN1` (stereo not drawn) [mefloquine], the Plasma protein binding entry in series [1] is listed as “high plasm protein binding”.
In the case of `COc1cc(NC(C)CCCN)c2ncccc2c1` (stereo not drawn) [primaquine], the Plasma protein binding entry in series [1] was “high plasm protein binding”.

In general, CC50 refers to the concentration at which the toxic effect on the cells reaches its halfway point. By viability is commonly meant a per cent measure of how many cells are alive, often set against a control. High values mean better survival, low ones a greater loss of cells. As a reminder, the IC50 is the concentration that gives 50% inhibition.
